# Most compounds without a hit are left out; they make up all but 2.2% or so of the library.
# CFTR F508del cor: CFTR F508del correction in bronchial cells. activity (quench increase), % at 7.58 µM. CFBE cells, YFP halide quenching; stimulated with forskolin plus potentiator P3; % fluorescence drop versus neutral controls. 350,000 tested, 0.36% active. AID 720511;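 active = mean added fluorescence quench of at least 8% versus neutral control, with both replicates also reaching 8%; inconclusive = only one of the mean or replicate conditions met; inactive = mean below 8% and not both replicates reaching 8%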;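 note: cells transiently co-express mutant CFTR-F508del with the halide-sensitive YFP; corrector assay measuring rescue of mutant channel to the surface after 24 h compound exposure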
# FGF22 binding: shifts melting point of recombinant human FGF22; 340,000 tested, 1.5% active; Q9HCT0; activity (Tm shift, normalised), % at 9.99 µM; recombinant FGF22 thermal shift, SYPRO orange fluorescence; percent of sucrose octasulfate shift, DMSO zero; AID 651658;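 active = mean Tm shift, scaled 0 neutral to 100 positive control, at about 1.3% or above, every replicate too, limit read from the data; inconclusive = no clear call, values can overlap the other calls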
# dFosB activator: mouse delta FosB homodimer activation; P13346; purified delta FosB, TAMRA-CDK5 oligo fluorescence polarization; percent of positive-control signal above neutral wells; activation, % at 25 µM; 340,000 tested, 0.99% active; AID 493131;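 active = mean activation above about 17%, with every replicate also reaching it, limit read from the data, passing the limit was not always enough; inconclusive = only one of the two conditions met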
# Target sequence (P13346 whole entry, looked up): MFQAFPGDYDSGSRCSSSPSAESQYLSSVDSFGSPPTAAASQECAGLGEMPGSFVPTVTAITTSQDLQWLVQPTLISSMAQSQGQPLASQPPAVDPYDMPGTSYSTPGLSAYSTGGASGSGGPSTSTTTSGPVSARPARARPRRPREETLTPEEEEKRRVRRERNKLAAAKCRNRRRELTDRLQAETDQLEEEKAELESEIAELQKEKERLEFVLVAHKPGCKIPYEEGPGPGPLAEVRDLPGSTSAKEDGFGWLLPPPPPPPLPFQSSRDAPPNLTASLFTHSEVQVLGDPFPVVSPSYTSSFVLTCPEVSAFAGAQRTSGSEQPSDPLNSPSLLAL
# S100A4 inh HTS: S100A4-myosin IIA interaction inhibition; S100A4/TAMRA-MyoIIA peptide fluorescence polarization; inhibition, % at 10.7 µM; 360,000 tested, 0.14% active; AID 652163;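 active = mean inhibition of at least 70% across replicates, with every replicate also reaching that level; inconclusive = mean inhibition reaches 70% but some replicates fall short; inactive = mean inhibition below 70%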
# Target sequence (P26447 whole entry, looked up): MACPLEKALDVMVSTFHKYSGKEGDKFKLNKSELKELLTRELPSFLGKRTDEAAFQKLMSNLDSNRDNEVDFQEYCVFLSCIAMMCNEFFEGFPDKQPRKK
#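 Test system: S100A4 monomer protein. Medium: HEPES buffer with Ca2+, pH 7.2. Reagent: fluorescent myosin IIA peptide, 5 nM. Compound dosing: single-point compound testing. Timing: 5 min between mix addition and reading. Benchmarks: DMSO neutral and TFP positive wells.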
# Active calls of the source: *; u = inconclusive; x = no result shown.
SMILES,CFTR F508del cor,FGF22 binding,dFosB activator,S100A4 inh HTS
C[C@@H]1CN([C@H](C)CO)C(=O)c2cccc(NC(=O)C3CCCCC3)c2O[C@@H]1CN(C)Cc1ccc(Oc2ccccc2)cc1,0.4,-0.6,x,143.0*
Cc1ccc(S(=O)(=O)Nc2ccc3c(c2)C(=O)N([C@H](C)CO)C[C@H](C)[C@@H](CN(C)S(=O)(=O)c2cn(C)cn2)OCCCC[C@@H](C)O3)cc1,-0.8,0.0,x,-18.4
OC(CNCC(c1ccc(Cl)cc1Cl)c1c[nH]c2ccccc12)c1ccccc1 (configuration not stated),-1.8,-0.1,83.4*,-2.5
CCOc1ccc(NC(=O)CN(C)C(=O)c2cc([N+](=O)[O-])ccc2N2CCCCC2)cc1OCC,2.7,-0.6,-8.7,-8.2
Cc1ccc(/C=N/NC(=O)c2c(-c3ccccc3)noc2C)c(O)c1,11.3*,-0.1,-13.6,-2.8
CC(=O)Nc1ccc(S(=O)(=O)N2CCCC2C(=O)Nc2ccc3c(c2)OCCO3)cc1 (configuration not stated),0.2,43.9*,0.0,0.9
O=C(NCC[C@H]1CC[C@@H](NS(=O)(=O)c2ccccc2F)[C@H](CO)O1)c1ccc(F)cc1,3.5,-0.4,x,125.6*
CN1CCN(C(=O)C[C@H]2CC[C@@H]3[C@H](COc4ccc(NC(=O)C5CC5)cc4C(=O)N3C)O2)CC1,-1.1,0.0,x,9.5
Cc1nc(N)nc(N)c1CCCc1ccc(Cl)c(Cl)c1,5.8,0.0,26.7*,-2.2
Cc1ccc(/C=C2\SC(=S)N(CCC(=O)NNC(=O)c3cccc(O)c3)C2=O)cc1,-1.4,0.9,u,0.8
S=c1[nH]nc(COc2ccccc2)n1/N=C/c1ccncc1,-1.7,43.1*,-11.0,-4.7
Cn1c(N)c(C(=O)CSc2nnnn2-c2ccccc2)c(=O)n(C)c1=O,2.9,0.3,13.6,-2.3
CCC(=O)N(C)C[C@@H]1Oc2ncc(Br)cc2C(=O)N([C@@H](C)CO)C[C@@H]1C,-2.2,0.0,x,-30.9
CCSc1nc2ccccc2c(=O)n1Cc1ccc(F)cc1,-2.4,43.6*,-3.0,17.7
O=C(NCCCN1CCOCC1)[C@H]1N[C@H]2c3ccc(C4=CCCC4)c(=O)n3C[C@H]2[C@@H]1CO,1.7,0.1,x,-0.9
O=C(NC1CCCC1)N1CCCCN2[C@@H](CO)[C@@H](c3ccc(-c4cccnc4)cc3)[C@@H]2C1,1.5,-0.7,x,97.7*
Oc1ccc(Cl)cc1Nc1nc(NCC2CCCO2)c2ccccc2n1 (configuration not stated),2.5,0.0,44.1*,2.8
COc1ccc2cc(C(=O)Nc3ccc(O)cc3)sc(=O)c2c1OC,0.4,42.0,5.0,-1.2
Cn1cc(CN2CCC(C(O)c3cccs3)CC2)c(-c2ccccc2F)n1 (configuration not stated),-2.9,0.2,-1.1,7.2
CCCOc1ccc2c(c1)C(=NN=C(N)N)c1cc(OCCC)ccc1-2,-1.2,0.1,34.6*,0.8
O=C(O)COc1ccccc1/C=N/NC(=O)CSc1nc2ccccc2n1Cc1ccc(Cl)cc1,0.6,1.4*,1.5,4.1
CCOc1ccc(S(=O)(=O)Nc2cccc(C)c2)c2cccnc12,2.6,43.0*,-8.3,-2.1
Cc1ccc(C(=O)NCC(=O)OCC(=O)NCC(F)(F)F)cc1,-4.8,44.1*,-1.7,2.5
Cc1ccc(/C=N/NC(=O)c2cc(-c3cccnc3)nc3ccccc23)cc1,7.3,43.2*,-15.0,1.8
O=C(C[C@H]1CC[C@H]2[C@@H](COC[C@@H](O)CN2C(=O)Nc2ccc(Cl)cc2)O1)NCc1ccncn1,-0.1,-0.1,x,-3.6
SMILES,CFTR F508del cor,FGF22 binding,dFosB activator,S100A4 inh HTS
O=C(NN=Cc1ccc2c(c1)OCO2)C1CC1,-1.3,43.3*,-6.3,1.1
COCC#Cc1cnc2c(c1)C(=O)N([C@H](C)CO)C[C@H](C)[C@@H](CN(C)C(=O)C1CCC1)O2,-0.2,-0.2,x,3.0
CC(=O)Nc1ccc2nc(NC(=O)COc3ccccc3Cl)sc2c1,-3.2,43.2*,2.4,-0.2
COc1ccc2nc(NC(=O)CSc3nc(SC)ns3)sc2c1,0.3,-0.1,9.0,-5.5
CC(C)C(=O)Nc1ccc(Cl)cc1-c1nc2ccccc2[nH]c1=O,2.9,0.2,-0.4,5.4
CN(C)C(=O)C[C@@H]1C=C[C@H](NC(=O)C2CCOCC2)[C@H](CO)O1,0.6,x,x,-8.9
CC(C)NC(=O)Nc1ccc2c(c1)C(=O)N([C@H](C)CO)C[C@H](C)[C@@H](CN(C)C(=O)Nc1ccccc1)OCCCC[C@@H](C)O2,-0.7,0.2,x,-7.9
CCN(CC)C(=O)CSc1nc2c(c(-c3cccnc3)c1C#N)CCCC2,-0.1,43.2*,-9.5,0.8
O=C(NC[C@H]1CC[C@@H]2[C@@H](CN2C(=O)Cc2ccncc2)O1)C1CCOCC1,0.5,x,x,26.4
